{"source": "ChEMBL document CHEMBL4354825", "about": "“Design and Synthesis of Basic Selective Estrogen Receptor Degraders for Endocrine Therapy Resistant Breast Cancer” (J Med Chem, 2019)", "key": {"[1]": {"experiment": "Antiproliferative activity against human MCF7:5C cells assessed as reduction in cell viability incubated for 7 days by Hoechst 33258 dye based assay relative to control", "type": "functional", "settings": "168 h", "procedure,_shortened": "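Cells were seeded at 5000 per well; MCF7:WS8 had been estrogen-stripped for 2 days first. Compounds were serially diluted in DMSO, with 0.01% DMSO as vehicle. The medium was removed on day 5 (MCF7:WS8) or day 7 (MCF7:5C), and cells were lysed by freezing at −80 °C overnight. DNA was measured by Hoechst 33258 fluorescence. Maximum efficacy was normalized to vehicle (0%) and no cells (100%); at least three biological replicates.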"}, "[2]": {"experiment": "AUC (0 to infinity) in CD-1 mouse plasma at 50 mg/kg, po measured upto 24 hrs by LC-MS/MS analysis", "settings": "in vivo"}, "[3]": {"experiment": "AUClast in C57BL/6 mouse at 5 mg/kg, iv measured upto 24 hrs by LC-MS/MS analysis", "type": "ADME, organism-based", "set-up": "time < 24 hr, dose 5 mg/kg, route intravenous", "settings": "in vivo", "procedure,_shortened": "(§1)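 Full PK run by a contract lab. Dosing was 50 mg/kg p.o. in water and 10% SBE-β-CD/PEG-400 (9:1 v/v), and 5 mg/kg i.v. Sampling at 0.25, 0.5, 1, 2, 4, 8 and 24 h (N = 5). Plasma samples were diluted in 50% acetonitrile and quantified by LC-MS/MS against standards serially diluted in 50% acetonitrile. Brain was also sampled after the oral dose.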"}, "[4]": {"experiment": "AUC (0 to infinity) in C57BL/6 mouse at 5 mg/kg, iv measured upto 24 hrs by LC-MS/MS analysis", "type": "ADME, organism-based", "set-up": "dose 5 mg/kg, route intravenous, time infinity", "settings": "in vivo", "procedure,_shortened": "as §1"}, "MCF7:TAM1": {"tested_on": "MCF7:TAM1", "experiment": "Cytotoxicity against human MCF7:TAM1 3D spheroid cells assessed as reduction in tumor cell viability at 10 nM incubated for 14 days by celltiter-glo 3D cell viability assay"}}, "note": "Calls of active or inactive are those of the source. The calls are words filed in the database; no cut-off is given here."}
{"smiles": "Cc1cc(F)cc(C)c1C(=O)c1sc2cc(O)ccc2c1Oc1ccc(OC2CN(CCCF)C2)cc1", "values": [{"measurement": "Emax", "setting": "[1]", "value": 54, "unit": "%"}, {"measurement": "AUC", "setting": "[2]", "value": 2292, "unit": "ng·h/mL"}, {"measurement": "AUClast", "setting": "[3]", "value": 766, "unit": "ng·h/mL"}, {"measurement": "AUC", "setting": "[4]", "value": 778, "unit": "ng·h/mL"}, {"measurement": "Activity", "setting": "MCF7:TAM1", "value": "Active"}]}
